Results taken from ChEMBL document CHEMBL4334465, “SAR Studies on Aromatic Acylhydrazone-Based Inhibitors of Fungal Sphingolipid Synthesis as Next-Generation Antifungal Agents” (J Med Chem, 2019).
≈ marks a conversion by molar mass, not a printed value.

Tests used:
A549 = assay: Cytotoxicity against human A549 cells after 24 to 48 hrs by MTT assay; assay type: functional; settings: read-out: LD50 (the source's name)
Method in brief: (§1)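 A549 and HepG2 kept in DMEM with 10% FBS and 1% pen-strep. At passage 7, seeded at 10⁵ cells/well and allowed to adhere 14 h. Compound added at 0.03–128 μg/mL, untreated wells as controls. Incubation 37°C, 5% CO₂ for 24 or 48 h. MTT (5 mg/mL in PBS) added for 4 h, formazan dissolved in DMSO, OD570.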

HepG2 = assay: Cytotoxicity against human HepG2 cells after 24 to 48 hrs by MTT assay; assay type: functional; settings: read-out: LD50 (the source's name); method in brief: as §1
Cryptococcus neoformans [1] = assay: Fungicidal activity against Cryptococcus neoformans H99 measured after 96 hrs by time-kill assay; assay type: functional, var grubii H99
Method in brief: (§2)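 Overnight C. neoformans washed in PBS and resuspended in HEPES-buffered YNB, pH 7.4. 2 × 10⁴ cells exposed to a range of drug concentrations in 10 mL with 0.5% DMSO final, at 37°C, 5% CO₂, shaking at 200 rpm. Aliquots sampled over 96 h, diluted and plated on YPD; CFU counted after 48 h at 30°C.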

Cryptococcus neoformans [2] = assay: Antifungal activity against Cryptococcus neoformans H99 measured after 24 to 72 hrs; assay type: functional; settings: var grubii H99
Method in brief: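 Modified CLSI broth microdilution with inoculum per M27A3. Compounds were serially diluted 32 to 0.03 μg/mL. Media: C. neoformans in HEPES-buffered YNB without amino acids (pH 7.0, 2% glucose); Candida strains in YNB without ammonium sulfate or amino acids plus 1% asparagine (pH 7.0, 2% glucose); A. fumigatus in RPMI (pH 7.0, 2% glucose).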

[3] = Selectivity index, ratio of LD50 for human A549 cells to MIC80 for Cryptococcus neoformans H99; assay type: toxicity; settings: read-out: Selectivity Index
Method in brief: (§3)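 SI = LD₅₀/MIC₈₀. Cytotoxicity: A549 or HepG2 cells (DMEM, 10% FBS, passage 7, 10⁵ cells/well) adhered 14 h, then exposed to 0.03–128 μg/mL for 24 or 48 h at 37°C, 5% CO₂; MTT 4 h, formazan dissolved in DMSO, read at 570 nm. MIC₈₀ against C. neoformans from broth microdilution in HEPES-buffered YNB, pH 7.0.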

[4] = Selectivity index, ratio of LD50 for human HepG2 cells to MIC80 for Cryptococcus neoformans H99; assay type: toxicity; settings: read-out: Selectivity Index; method in brief: as §3
Cryptococcus neoformans [5] = assay: Fungicidal activity against Cryptococcus neoformans H99 measured after 6 hrs by time-kill assay; assay type: functional, var grubii H99; method in brief: as §2
Cryptococcus neoformans [6] = assay: Fungicidal activity against Cryptococcus neoformans H99 measured after 12 hrs by time-kill assay; assay type: functional, var grubii H99; method in brief: as §2

**Q.** For `O=C(N/N=C/c1cccc(Cl)c1O)c1cccc(C(F)(F)F)c1`, which CC50 (A549) is on record?
**A.** 32 µg/mL (≈ 93.4 µM)

**Q.** And the CC50 (HepG2)?
**A.** 32 µg/mL (≈ 93.4 µM)

**Q.** What about the MFC100 (Cryptococcus neoformans [1]) of the same molecule?
**A.** 2 µg/mL (≈ 5.84 µM)

**Q.** And the MIC80 (Cryptococcus neoformans [2])?
**A.** 1 µg/mL (≈ 2.92 µM)

**Q.** What about the selectivity ratio [3] of the same molecule?
**A.** 32

**Q.** And the selectivity ratio [4]?
**A.** 32

**Q.** Which CC50 (A549) does the source give for `O=C(N/N=C/c1cc(Br)cc(Br)c1O)c1cccc(OC(F)F)c1` here?
**A.** 16 µg/mL (≈ 34.5 µM)

**Q.** And the CC50 (HepG2)?
**A.** 16 µg/mL (≈ 34.5 µM)

**Q.** What about the MFC100 (Cryptococcus neoformans [1]) of the same molecule?
**A.** 0.25 µg/mL (≈ 0.539 µM)

**Q.** And the MIC80 (Cryptococcus neoformans [2])?
**A.** 0.12 µg/mL (≈ 0.259 µM)

**Q.** And the selectivity ratio [3]?
**A.** 133

**Q.** And the selectivity ratio [4]?
**A.** 133

**Q.** With `O=C(N/N=C/c1cc(F)ccc1O)c1ccc(Br)cc1Br` as the molecule, how does the CC50 (A549) read?
**A.** 16 µg/mL (≈ 38.5 µM)

**Q.** What about the CC50 (HepG2) of the same molecule?
**A.** 16 µg/mL (≈ 38.5 µM)

**Q.** What about the MFC100 (Cryptococcus neoformans [1]) of the same molecule?
**A.** 2 µg/mL (≈ 4.81 µM)

**Q.** What about the MIC80 (Cryptococcus neoformans [2]) of the same molecule?
**A.** 1 µg/mL (≈ 2.4 µM)

**Q.** And the selectivity ratio [3]?
**A.** 16

**Q.** And the selectivity ratio [4]?
**A.** 16

**Q.** For `O=C(N/N=C/c1ccc(Br)cc1O)c1ccc(Br)cc1`, which CC50 (A549) is on record?
**A.** 16 µg/mL (≈ 40.2 µM)

**Q.** What about the CC50 (HepG2) of the same molecule?
**A.** 32 µg/mL (≈ 80.4 µM)

**Q.** What about the MFC100 (Cryptococcus neoformans [1]) of the same molecule?
**A.** 0.25 µg/mL (≈ 0.628 µM)

**Q.** What about the MIC80 (Cryptococcus neoformans [2]) of the same molecule?
**A.** 0.06 µg/mL (≈ 0.151 µM)

**Q.** What about the selectivity ratio [3] of the same molecule?
**A.** 267

**Q.** What about the selectivity ratio [4] of the same molecule?
**A.** 533

**Q.** Which CC50 (A549) does the source give for `O=C(N/N=C/c1cc(Cl)cc(Cl)c1O)c1ccc(Br)cc1Br` here?
**A.** 128 µg/mL (≈ 274 µM)

**Q.** And the CC50 (HepG2)?
**A.** 64 µg/mL (≈ 137 µM)

**Q.** And the MIC80 (Cryptococcus neoformans [2])?
**A.** 1 µg/mL (≈ 2.14 µM)

**Q.** What about the selectivity ratio [3] of the same molecule?
**A.** 128

**Q.** What about the MFC100 (Cryptococcus neoformans [5]) of the same molecule?
**A.** 0.5 µg/mL (≈ 1.07 µM)

**Q.** What about the selectivity ratio [4] of the same molecule?
**A.** 64

**Q.** For `O=C(N/N=C/c1ccc(Br)cc1O)c1cc(Br)ccc1Br`, which CC50 (A549) is on record?
**A.** 32 µg/mL (≈ 67.1 µM)

**Q.** What about the CC50 (HepG2) of the same molecule?
**A.** 16 µg/mL (≈ 33.5 µM)

**Q.** And the MIC80 (Cryptococcus neoformans [2])?
**A.** 0.12 µg/mL (≈ 0.252 µM)

**Q.** What about the selectivity ratio [3] of the same molecule?
**A.** 267

**Q.** What about the MFC100 (Cryptococcus neoformans [5]) of the same molecule?
**A.** 0.25 µg/mL (≈ 0.524 µM)

**Q.** And the selectivity ratio [4]?
**A.** 133

**Q.** For `O=C(N/N=C/c1cc(Cl)ccc1O)c1cc(Br)cc(Br)c1`, which CC50 (A549) is on record?
**A.** 16 µg/mL (≈ 37 µM)

**Q.** And the CC50 (HepG2)?
**A.** 16 µg/mL (≈ 37 µM)

**Q.** What about the MFC100 (Cryptococcus neoformans [6]) of the same molecule?
**A.** 1 µg/mL (≈ 2.31 µM)

**Q.** What about the MIC80 (Cryptococcus neoformans [2]) of the same molecule?
**A.** 0.12 µg/mL (≈ 0.277 µM)

**Q.** And the selectivity ratio [3]?
**A.** 133

**Q.** And the selectivity ratio [4]?
**A.** 133

**Q.** For `O=C(N/N=C/c1cc(F)ccc1O)c1ccc(Br)cc1`, which CC50 (A549) is on record?
**A.** 8 µg/mL (≈ 23.7 µM)

**Q.** What about the CC50 (HepG2) of the same molecule?
**A.** 16 µg/mL (≈ 47.5 µM)

**Q.** And the MFC100 (Cryptococcus neoformans [1])?
**A.** 4 µg/mL (≈ 11.9 µM)

**Q.** And the MIC80 (Cryptococcus neoformans [2])?
**A.** 1 µg/mL (≈ 2.97 µM)

**Q.** What about the selectivity ratio [3] of the same molecule?
**A.** 8

**Q.** What about the selectivity ratio [4] of the same molecule?
**A.** 16

**Q.** For `O=C(N/N=C/c1cc(Cl)ccc1O)c1ccc(Br)cc1Br`, which CC50 (A549) is on record?
**A.** 64 µg/mL (≈ 148 µM)

**Q.** And the CC50 (HepG2)?
**A.** 64 µg/mL (≈ 148 µM)

**Q.** What about the MFC100 (Cryptococcus neoformans [6]) of the same molecule?
**A.** 1 µg/mL (≈ 2.31 µM)

**Q.** And the MIC80 (Cryptococcus neoformans [2])?
**A.** 0.25 µg/mL (≈ 0.578 µM)

**Q.** What about the selectivity ratio [3] of the same molecule?
**A.** 256

**Q.** And the selectivity ratio [4]?
**A.** 256

**Q.** Which results are given for `O=C(N/N=C/c1cc(Br)cc(Br)c1O)c1ccc(OC(F)F)cc1`?
**A.** CC50 (A549): 16 µg/mL (≈ 34.5 µM); CC50 (HepG2): 16 µg/mL (≈ 34.5 µM); MIC80 (Cryptococcus neoformans [2]): 0.12 µg/mL (≈ 0.259 µM); selectivity ratio [3]: 133; MFC100 (Cryptococcus neoformans [5]): 1 µg/mL (≈ 2.15 µM); selectivity ratio [4]: 133
